# How the values were obtained:
# [1] = target: Beta-1 adrenergic receptor (Homo sapiens, UniProt P08588); assay: Binding affinity (measured using [125I]iodocyanopindolol) against human Beta-1 adrenergic receptor expressed in CHO cells; assay type: cell-based
# Procedure, shortened: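 Membranes from CHO cells expressing cloned human β1 receptor; competition binding against 125I-iodocyanopindolol.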
# [2] = target: Beta-2 adrenergic receptor (Homo sapiens, UniProt P07550); assay: Binding affinity against human Beta-2 adrenergic receptor expressed in CHO cells using [125I]iodocyanopindolol; assay type: cell-based
# Chain of Beta-2 adrenergic receptor (P07550 whole entry): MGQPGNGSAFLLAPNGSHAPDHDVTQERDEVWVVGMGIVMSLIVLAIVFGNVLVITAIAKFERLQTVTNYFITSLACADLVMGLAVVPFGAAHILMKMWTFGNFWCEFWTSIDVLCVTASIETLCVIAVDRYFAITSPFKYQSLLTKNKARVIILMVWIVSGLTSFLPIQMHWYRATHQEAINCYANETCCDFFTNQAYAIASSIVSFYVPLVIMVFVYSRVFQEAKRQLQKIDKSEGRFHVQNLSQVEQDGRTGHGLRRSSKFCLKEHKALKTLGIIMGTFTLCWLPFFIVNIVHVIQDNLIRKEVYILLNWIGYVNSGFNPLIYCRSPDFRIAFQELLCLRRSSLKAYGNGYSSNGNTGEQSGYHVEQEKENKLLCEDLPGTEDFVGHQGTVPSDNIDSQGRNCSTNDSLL
# [3] = target: T1, Beta-3 adrenergic receptor (Homo sapiens, UniProt P13945); assay: Stimulated increase in cAMP in CHO cells expressing human beta-3 receptor; assay type: functional, cell-based
# Target sequence in this assay (P13945 whole entry): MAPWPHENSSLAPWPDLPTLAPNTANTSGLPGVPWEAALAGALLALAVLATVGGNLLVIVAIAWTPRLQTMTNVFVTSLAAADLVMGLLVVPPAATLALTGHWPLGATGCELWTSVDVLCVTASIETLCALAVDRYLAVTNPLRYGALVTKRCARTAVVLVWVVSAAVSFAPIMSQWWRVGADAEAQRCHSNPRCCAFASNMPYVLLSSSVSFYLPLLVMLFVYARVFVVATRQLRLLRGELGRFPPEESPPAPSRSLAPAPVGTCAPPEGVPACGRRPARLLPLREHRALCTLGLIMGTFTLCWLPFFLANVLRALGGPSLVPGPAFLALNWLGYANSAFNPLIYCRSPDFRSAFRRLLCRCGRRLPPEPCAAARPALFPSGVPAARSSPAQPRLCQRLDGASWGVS
# [4] = target: T1, Beta-3 adrenergic receptor; assay: Percent increase in adenylyl cyclase activation in CHO cells expressing human beta-3 adrenergic receptor; assay type: functional, cell-based
# Procedure, shortened: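 Functional adenylyl cyclase stimulation via the β3 receptor. Activation expressed as percent of the maximal stimulation produced by isoproterenol.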
# Target sequence in this assay (P13945 whole entry, looked up): as the sequence (P13945 whole entry) above
# [5] = Half life period was determined; assay type: ADME, organism-based, Canis lupus familiaris; settings: dog, in vivo
# Procedure, shortened: (§1)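 Beagle dogs dosed orally at 10 mg/kg (solution in 0.5% methylcellulose/0.02% sodium lauryl sulfate with 2 equiv HCl) and iv at 3 mg/kg (PEG400/ethanol/normal saline 60:20:20 v/v/v). Blood taken predose and at 5 (iv only), 15, 30 min, 1, 2, 6, 8, 24 h. Plasma drug measured by LC/MS/MS.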
# [6] = Oral bioavailability in dog; assay type: ADME, organism-based, Canis lupus familiaris; settings: in vivo; procedure, shortened: as §1
# [7] = Bioavailability after peroral administration in dogs; assay type: ADME, organism-based, Canis lupus familiaris; settings: dog, in vivo, po; procedure, shortened: as §1
# Chain of Beta-1 adrenergic receptor (P08588 whole entry): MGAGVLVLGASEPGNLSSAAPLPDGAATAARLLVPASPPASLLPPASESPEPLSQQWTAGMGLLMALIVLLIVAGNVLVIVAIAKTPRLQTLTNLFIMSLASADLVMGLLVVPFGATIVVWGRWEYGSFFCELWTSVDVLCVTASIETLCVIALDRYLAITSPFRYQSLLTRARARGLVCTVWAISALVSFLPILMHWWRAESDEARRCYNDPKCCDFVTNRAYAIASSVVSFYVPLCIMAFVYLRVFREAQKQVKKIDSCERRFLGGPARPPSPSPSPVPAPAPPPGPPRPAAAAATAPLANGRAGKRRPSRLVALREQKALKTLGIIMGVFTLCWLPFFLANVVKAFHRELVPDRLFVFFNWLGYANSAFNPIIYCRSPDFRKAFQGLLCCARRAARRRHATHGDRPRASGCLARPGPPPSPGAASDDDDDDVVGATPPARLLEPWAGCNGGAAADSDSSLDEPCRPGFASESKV
SMILES,IC50 [1] [nM],IC50 [2] [nM],EC50 [3] [nM],Max stimulation [4] [%],half-life [5] [h],bioavailability [6] [%],bioavailability [7] [%]
O=S(=O)(Nc1ccc(CCNC[C@H](O)c2cccnc2)cc1)c1ccc(-c2nc(CCc3ccccc3)cs2)cc1,9000,910,33,70,,,
CC(=O)Nc1ccc(-c2csc(-c3ccc(S(=O)(=O)Nc4ccc(CCNC[C@H](O)c5cccnc5)cc4)cc3)n2)cc1,960,2100,45,82,,,
CC(=O)NCCCCCc1csc(-c2ccc(S(=O)(=O)Nc3ccc(CCNC[C@H](O)c4cccnc4)cc3)cc2)n1,50000,16000,50,82,,,
O=S(=O)(Nc1ccc(CCNC[C@H](O)c2cccnc2)cc1)c1ccc(-c2nc(CCCC3CCCC3)cs2)cc1,7000,3000,26,95,,,
O=S(=O)(Nc1ccc(CCNC[C@H](O)c2cccnc2)cc1)c1ccc(-c2nc(-c3ccc(O)cc3)cs2)cc1,1100,5700,45,58,,,
CCCCCCCCc1csc(Cc2ccc(S(=O)(=O)Nc3ccc(CCNC[C@H](O)c4cccnc4)cc3)cc2)n1,850,1000,9.8,79,,,
O=S(=O)(Nc1ccc(CCNC[C@H](O)c2cccnc2)cc1)c1ccc(Cc2nc(Cc3ccc4ccccc4c3)cs2)cc1,2500,2000,12,83,,,
O=S(=O)(Nc1ccc(CCNC[C@H](O)c2cccnc2)cc1)c1ccc(-c2nc(Cc3ccc(F)cc3)cs2)cc1,3000,2500,6.2,57,,,
O=c1n(CCCC2CCCC2)nnn1-c1ccc(S(=O)(=O)Nc2ccc(CCNC[C@H](O)c3cccnc3)cc2)cc1,,,,,3.6,,
CC(C)(C)c1ccc(-c2csc(-c3ccc(S(=O)(=O)Nc4ccc(CCNC[C@H](O)c5cccnc5)cc4)cc3)n2)cc1,1600,2000,2.4,100,,,
O=S(=O)(Nc1ccc(CCNC[C@H](O)c2cccnc2)cc1)c1ccc(-c2nc(-c3ccc(F)cc3)cs2)cc1,1500,1900,9.5,81,,,
O=S(=O)(Nc1ccc(CCNC[C@H](O)c2cccnc2)cc1)c1ccc(-c2nc(-c3ccc4ncccc4c3)cs2)cc1,6000,8000,2.7,97,,,
CCCCCCCCc1csc(-c2ccc(S(=O)(=O)Nc3ccc(CCNC[C@H](O)c4cccnc4)cc3)cc2)n1,3700,3000,10,84,,,
O=S(=O)(Nc1ccc(CCNC[C@H](O)c2cccnc2)cc1)c1ccc(-c2nc(-c3cnc4ccccc4c3)cs2)cc1,19000,47000,7.3,79,,,
O=S(=O)(Nc1ccc(CCNC[C@H](O)c2cccnc2)cc1)c1ccc(-c2nc(-c3cc4ccccc4o3)cs2)cc1,90000,49000,9.1,91,,,
O=S(=O)(Nc1ccc(CCNC[C@H](O)c2cccnc2)cc1)c1ccc(-c2nc(-c3cc4ccccc4s3)cs2)cc1,100000,93000,5.8,94,,,
CCCCCCc1csc(-c2ccc(S(=O)(=O)Nc3ccc(CCNC[C@H](O)c4cccnc4)cc3)cc2)n1,40000,620,51,69,,,
CCCCCCCCc1csc(N2CCc3cc(S(=O)(=O)Nc4ccc(CCNC[C@H](O)c5cccnc5)cc4)ccc32)n1,,,,,,13,
O=S(=O)(Nc1ccc(CCNC[C@H](O)c2cccnc2)cc1)c1ccc(-c2nc(-c3ccc4ccccc4c3)cs2)cc1,13000,6300,2,100,,,
O=S(=O)(Nc1ccc(CCNC[C@H](O)c2cccnc2)cc1)c1ccc(-c2nc(Cc3ccc4ccccc4c3)cs2)cc1,3300,2300,5,75,,,
O=S(=O)(Nc1ccc(CCNC[C@H](O)c2cccnc2)cc1)c1ccc(-c2nc(-c3ccc(F)c(F)c3)cs2)cc1,,,,92,,,36
O=S(=O)(Nc1ccc(CCNC[C@H](O)c2cccnc2)cc1)c1ccc(-c2nc(-c3c[nH]c4ccccc34)cs2)cc1,30000,50000,4.9,100,,,
CCCCCCc1ccc(-c2csc(-c3ccc(S(=O)(=O)Nc4ccc(CCNC[C@H](O)c5cccnc5)cc4)cc3)n2)cc1,52000,90000,1.2,84,,,
O=S(=O)(Nc1ccc(CCNC[C@H](O)c2cccnc2)cc1)c1ccc(-c2nc(-c3ccccn3)cs2)cc1,6500,4000,22,100,,,
O=S(=O)(Nc1ccc(CCNC[C@H](O)c2cccnc2)cc1)c1ccc(-c2nc(-c3cccnc3)cs2)cc1,7000,3000,40,69,,,

# From ChEMBL document CHEMBL1133294, “Potent, selective 3-pyridylethanolamine beta3 adrenergic receptor agonists possessing a thiazole benzenesulfonamide pharmacophore” (Bioorg Med Chem Lett, 2000)
